Blank lines part the entries; values can stand above or below the compound they belong to. Peptide text beside a SMILES is read from it.
Assays:
[1] = test system: amyloid beta 42 (Aβ42); conditions: serine protease inhibitor AEBSF; cited from earlier work
[2] = molecular target: authentic soluble form Aβ42 (a‐Aβ42) (Homo sapiens, UniProt P05067); conditions: cleaved in the central region; cited from earlier work
[3] = test system: A549 cells; test: Effect on the growth of A549 cells; format: cell-based, human; conditions: 72 hours
How it was run: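 A549 cells were grown in DMEM with 10% FBS and penicillin/streptomycin at 37°C in 5% CO2, then seeded at 4 x 10^3 cells/well. After 24 h the medium was replaced and cells were treated with 0.2 mM test peptide, 0.2 mM FLAG peptide or 4 µM cisplatin for 72 h. WST-8 was added for 1 h. Absorbance was read at 450 nm against a 620 nm reference.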

[4] = Plasma level and brain uptake following intraperitoneal and nasal administration; format: in vivo, male ddY mice; conditions: mouse; for AUC(0-t): male, ddY, 1 mg
How it was run: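 Male ddY mice (25 g) received 1 mg of peptide either intranasally into the left nostril (100 mg/mL in PBS, 10 µL) or intraperitoneally (10 mg/mL in PBS). Blood was drawn at 5, 15 and 30 min. Brains were taken at 30 min after saline/heparin cardiac perfusion. Plasma and brain homogenate were extracted with methanol and assayed by positive-mode LC/MS on C18 (acetonitrile:0.1% acetic acid 10/90). AUC was computed to 30 min.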

[5] = In vitro stability in plasma and whole blood; format: in vitro ADME; conditions: data not shown
[6] = Plasma clearance following intravenous bolus injection; format: in vivo, Male Wistar/ST rats; conditions: rat
[7] = molecular target: solid insoluble form Aβ42 (s‐Aβ42) (Homo sapiens, UniProt P05067); test: Proteolysis of solid insoluble s-Aβ42 by the peptide; format: biochemical; conditions: over 7 days; 27% with peptide minus 17% without
Chain of solid insoluble form Aβ42 (s‐Aβ42) (P05067 672-713): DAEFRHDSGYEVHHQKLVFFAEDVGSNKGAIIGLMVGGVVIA
How it was run: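 s-Aβ42 (0.3 mg), washed with CH3CN and CH3OH, was incubated with or without peptide (1 mM final) with HSA (0.125% w/v) in PBS at 37°C for 7 days, at five times the a-Aβ42 scale. HPLC was run daily and fragments were identified by ESI-MS. Solid weight was recorded on day 0 and day 7. The net decrease ratio is the with-peptide decrease minus the without-peptide decrease.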

[8] = male, Wistar/ST, plasma, iv, 2 mg/animal

Chain of authentic soluble form Aβ42 (a‐Aβ42) (P05067 672-713): as above

Compound: YKGSGFRMI [JAL‐TA9]
- effect of AEBSF on proteolytic activity [1]: completely inhibited
- cleavage of a‐Aβ42 and s‐Aβ42 [2]: cleaved

Compound: [NH2][Pt]([NH2])([Cl])[Cl] [CDDP, Cisplatin, reference compound]
- effect on the growth of A549 cells ([3]; 4 μM, WST-8, positive control): inhibited the growth

- AUC(0-t) ([4]; inhaled or intranasal): 27.2 ng·h/mL
- AUC(0-t) ([4]; ip): 193 ng·h/mL
- nasal AUC as percentage of intraperitoneal AUC ([4]; up to 30 minutes, 1 mg each route): 14%
- in vitro stability in plasma and whole blood [5]: not particularly labile
- AUC [6, 8]: 124 ng·h/mL
- clearance [6, 8]: 270 mL/min
- initial half‐life in plasma ([6]; i.v. bolus 2 mg/head, LC/MS): 10 s
- plasma concentration post‐injection ([6]; i.v. bolus 2 mg/head, within 15 minutes post-injection, LC/MS): below the detection limit
- decreasing ratio of s‐Aβ42 by ANA‐TA9 (corrected for incubation without peptide) [7]: 10%
Compound: CC[C@H](C)[C@H](NC(=O)[C@H](CCSC)NC(=O)[C@H](CCCNC(=N)N)NC(=O)[C@H](Cc1ccc(O)cc1)NC(=O)[C@H](C)NC(=O)[C@H](CCC(N)=O)NC(=O)CNC(=O)[C@H](CCCCN)NC(=O)[C@@H](N)CO)C(=O)O [ANA‐TA9] (H-SKGQAYRMI-OH)
- effect on the growth of A549 cells ([3]; 0.2 mM, WST-8, compared to 0.2 mM FLAG peptide control): did not show a significant inhibitory effect

— publication PMC8012241 (Alzheimer's & Dementia : Translational Research & Clinical …, 2021)
